Source: PubChem (several laboratories)
An excerpt weighted towards active compounds, which were near 4% of everything screened.
NR3A LBD binder: modulators (binders) of human NR3A ligand-binding domain; NR3A LBD differential scanning fluorimetry, Tm shift; 0% = protein alone, 100% = glycine-bound protein; Tm shift relative to glycine control, % at 25 µM; AID 1259313; actives 2.5% (n = 340,000);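 active = melting temperature shift of at least 10% of the positive control shift, at one fixed dose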
Cardio protect: protects H9c2 cardiomyocytes from peroxide injury. protection from H2O2 cell death, % at 20 µM. H2O2 injury protection, ATPLite, 2 h. actives 0.63% (n = 360,000);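 active = compounds giving at least 50% protection of heart cells from peroxide-induced death in the single-dose screen, raw or plate-pattern-corrected value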;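 also: 0% = DMSO wells with peroxide and 100% = DMSO wells without peroxide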
SENP1 inh: blocks the human SENP1 SUMO protease catalytic domain; actives 0.21% (n = 360,000); inhibition, % at 10 µM; recombinant SENP1 catalytic domain, CyPet-SUMO1-YPet FRET cleavage; AID 624204; Q9P0U3;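 active = inhibition at least 30% at 10 µM, raw YFP signal under a set limit, fluorescence ratio 0.5 to 1.5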;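 also: 0% = enzyme with DMSO and 100% = no enzyme wells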
Target sequence (Q9P0U3 419-644 limits assumed): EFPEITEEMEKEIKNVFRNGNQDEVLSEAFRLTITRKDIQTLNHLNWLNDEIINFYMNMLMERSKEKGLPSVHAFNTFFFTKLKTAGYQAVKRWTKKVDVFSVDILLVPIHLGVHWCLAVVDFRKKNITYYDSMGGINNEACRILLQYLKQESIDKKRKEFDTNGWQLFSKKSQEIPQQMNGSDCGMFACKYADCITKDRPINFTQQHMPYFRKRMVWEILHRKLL
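system = hSENP1 catalytic domain, recombinant | reagent = SFCypet-SUMO1-SFYpet substrate at 25 nM | doses = one dose per compound, 10 µM, 0.5% DMSO | incubation = enzyme reaction for 50 min at room temperature, dark | measured by = FRET, CFP and YFP emission | controls = no-enzyme low, enzyme-DMSO high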
Arr AP2 block: blocks beta-arrestin peptide binding to AP2 adaptin. FITC-arrestin peptide / GST-AP2 beads, flow cytometry; AP2 beta2 appendage carries R879A mutation. inhibition, % at 10 µM. actives 0.31% (n = 340,000). AID 504490;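 active = inhibition above a set limit, near 3 SD of compounds lacking own fluorescence, cut at about 54% in these data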;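 also: plate controls were DMSO wells for no effect and 5 µM unlabelled arrestin peptide for full effect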
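System: GST-AP2 R879A glutathione beads | Also added: FITC-arrestin peptide, 50 nM | Times: 12 min plus 1 h, RT | Signal: Bead flow cytometry, FITC channel | Buffer or medium: PBS with 0.05% Tween 20 and 0.1% BSA | Read-out basis: Percent drop in bead-associated FITC signal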
hiPSC survival: enhancers of human iPSC single-cell survival; hiPSC single-cell survival, ATPlite luminescence; 100% = ROCK inhibitor wells, 0% = DMSO; survival enhancement, % at 20 µM; actives 0.044% (n = 360,000); AID 602274; in the data active = survival enhancement above about 18%;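 also: cells exposed to compounds for 16 hours before the ATP read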
FAS-TE inh: inhibitors of human fatty acid synthase thioesterase domain; inhibition, % at 15 µM; P49327; actives 0.67% (n = 360,000); recombinant FAS-TE, OMFH fluorogenic substrate, fluorescence endpoint;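 active = compounds whose normalised, plate-corrected inhibition of enzyme fluorescence in the single-dose primary screen is 50% or more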;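 also: 0% = DMSO with enzyme and 100% = substrate without enzyme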
Starred values were filed as active, the others as inactive; . = no result shown.

SMILES	NR3A LBD binder	Cardio protect	SENP1 inh	Arr AP2 block	hiPSC survival	FAS-TE inh
CN(C)c1ccc(C(=O)NCc2ccc3c(c2)CCO3)cc1	10*	6	-1	-2	0	1
COc1cc(-c2cc(C(=O)NCc3ccc(S(N)(=O)=O)cc3)c3ccccc3n2)cc(OC)c1OC	-6	10	-1	33	1	0
O=C(C[C@H]1CC[C@@H]2[C@H](COC[C@@H](O)CN2Cc2cccc(F)c2)O1)NCC1CCCCC1	.	.	2	.	.	.
COc1cc2ccc(CC(N)=O)cc2cc1OC	.	7	-1	.	0	-7
COc1ccc(-c2cn3cccnc3n2)cc1NC(=O)c1ccc(Br)o1	-2	58*	-3	-4	0	-15
N#C/C(=C\c1ccc(-c2ccccc2)cc1)c1nc(-c2ccco2)cs1	28*	-2	-27	4	1	20
CCC(c1ccccc1)c1nc(-c2cccnc2)no1 (stereo not drawn)	12*	-1	5	25	0	-4
CC1(Cc2ccccc2OC(F)(F)F)C(=O)Nc2c(Cl)ccc(Cl)c21 (stereo not drawn)	.	-7	0	.	-1	22
CN(C)S(=O)(=O)c1ccc(C(=O)Nc2nnc(-c3cccs3)o2)cc1	-3	17	2	-2	2	0
Cc1oc(C(=O)Nc2ccc(O)cc2)cc1COc1ccccc1	16*	-17	2	-5	1	5
CC1(C)CC(=O)c2c(oc3cc(O)c(O)cc23)C1	0	90*	1	19	-2	-12
O=C(Nc1cccc(Cl)c1)Nc1ccc2c(c1)OCO2	33*	0	17	-8	-3	9
CCOc1ccc(S(=O)(=O)Nc2cccc(OC)c2)cc1	11*	-11	-2	27	-2	0
Cc1cc2cc(CNC(=S)Nc3ccc(OC(F)(F)F)cc3)ccc2[nH]1	12*	-18	-36	0	-2	2
O=S(=O)(O)c1cc(O)c(N=Nc2ccc(O)cc2O)c2ccccc12	13*	-10	3	12	1	0
CCOc1cc(/C=N/NC(=O)c2nnn(-c3nonc3N)c2C)ccc1OCc1cccc(F)c1	26*	-7	-1	8	-1	-4
Cc1ccc2oc(=O)cc(/C=C/c3ccccc3)c2c1	18*	-4	1	1	0	35
CCc1nnc(NC(=O)CCC(=O)N2CCN(C3c4ccccc4-c4ccccc43)CC2)s1	4	61*	2	-19	1	4
COC(=O)C[C@H]1C=C[C@H](NS(=O)(=O)c2cn(C)cn2)[C@@H](CO)O1	.	.	3	.	.	.
Cc1nc(Nc2ccccc2)sc1C(=O)Nc1ccccc1	38*	-3	0	4	0	12
CC(O)(c1cccc(F)c1)c1nc(-c2csc3ccccc23)cs1 (stereo not drawn)	.	-5	2	.	1	27
COC(=O)CN1C(=S)N(c2ccc(Cl)cc2)C(=O)C1CC(=O)Nc1ccc(Cl)cc1 (stereo not drawn)	20*	-8	3	-5	0	45
N#C/C(=C/c1ccc(CNC(=O)C(=O)Nc2cc(Cl)cc(Cl)c2)o1)C(=O)NCc1cccnc1	12*	-3	-3	3	1	-2
O=C(NCC1CCCO1)c1cccc(S(=O)(=O)Nc2ccccc2Cl)c1 (stereo not drawn)	.	10	3	.	1	-6
COc1cccc2cc(C(=O)CC3(O)C(=O)N(Cc4ccccc4)c4ccccc43)c(=O)oc12 (stereo not drawn)	15*	5	-3	5	2	-9
SMILES	NR3A LBD binder	Cardio protect	SENP1 inh	Arr AP2 block	hiPSC survival	FAS-TE inh
CC1(C(=O)Nc2cnc3ccccc3c2)CCN1C(=O)C/C=C/c1ccccc1 (stereo not drawn)	.	2	-9	.	4	2
O=C(O)c1ccc(/C=N/N2CCN(Cc3cccc4ccccc34)CC2)cc1	192*	2	0	-7	1	0
COc1cc(O)c(C=NN2C(=O)CSC2=S)c(OC)c1	.	62*	-52	.	0	0
Cc1ccc(O)c(N=Nc2ccc(S(=O)(=O)N3CCOCC3)cc2)c1	0	-5	3	50	0	27
COC(=O)c1sccc1NC(=O)c1cccc(Cl)c1	5	-5	4	-7	0	23
COc1ccc2nc(C(c3ccc(C)cc3)n3c(-c4ccccc4Br)nc4ccccc43)[nH]c2c1 (stereo not drawn)	.	-6	11	.	-1	3
Nc1ccc2c(c1)C(=O)c1ccc(Br)cc1-2	26*	-9	-1	-4	-1	0
COc1ccc2cc(CN(C)C(=O)CN3C(=O)NC4(CCCC4)C3=O)ccc2c1	.	-1	-2	.	0	-5
CCC(c1nnnn1-c1ccc2c(c1)OCCO2)N1CCN(c2ccc(C)cc2)CC1 (stereo not drawn)	.	.	1	.	0	20
O=C1NC[C@@H](CCCCN2CCN(Cc3ccccc3)C(=O)C2=O)N(CCC2CCCCC2)C1=O	.	.	-1	.	1	0
CN1C(=O)S/C(=C\c2ccccc2OCc2ccc(C(=O)O)cc2)C1=O	3	3	2	-18	0	-6
Cc1ccc(OCC(=O)NNC(=O)Nc2ccc(Cl)cc2)c(Br)c1	-2	-5	3	-4	0	-5
CCOc1ccc2nc(N3C(=O)CNC3=S)sc2c1	17*	-13	1	15	-1	-5
O=C1c2ccccc2CCC12OC2c1ccc([N+](=O)[O-])cc1 (stereo not drawn)	.	8	2	.	0	9
COc1ccc(-c2cc(C(=O)OCC(=O)Nc3ccc4c(c3)OCO4)c3ccccc3n2)cc1	15*	8	-16	-3	-2	31
CC(=O)N1CCc2cc(C(=O)CN3CCCCC3)ccc21	13*	6	-4	-2	2	-1
CC1(C(=O)NS(=O)(=O)c2ccccc2C(F)(F)F)CCN1C(=O)CCC1CCCC1 (stereo not drawn)	.	1	2	.	-1	-6
Brc1ccc2c(c1)CN1CCCC1=N2	-2	6	3	-1	-1	-2
O=[N+]([O-])c1cc(/C=N/N/C(=N/c2ccccn2)c2ccccn2)ccc1O	-5	26	34*	-3	4	3
COc1ccc(C)cc1NC(=O)C(Sc1nnc(Nc2cc(C)ccc2OC)s1)c1ccccc1 (stereo not drawn)	1	-5	4	10	-1	12
